In ChEMBL document CHEMBL1142895, “Discovery of a new insecticide lead by optimizing a target-diverse scaffold: tetrazolinone derivatives” (2007):
Active and inactive are the calls of the source. No cut-off for these calls is given here.

What was measured:
[1] = system: Triticum aestivum; experiment: Inhibition of stem growth of Triticum aestivum at 100 mg/L; format: functional
Summary of the method: (§1)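 Seeds of each species were grown in Petri dishes with 10 seeds per dish, at 28 °C, 70–80% RH, 16:8 h light:dark photoperiod and 3000 lx light for 5 days. Root and stem lengths were measured for the 10 seeds and averaged. Each test and its controls were run in three replicates, and the data were given probit analysis.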

[2] = system: Triticum aestivum; experiment: Inhibition of root growth of Triticum aestivum at 100 mg/L; format: functional; summary of the method: as §1
[3] = system: Echinochloa crus-galli; experiment: Inhibition of stem growth of Echinochloa crus-galli at 100 mg/L; format: functional; summary of the method: as §1
[4] = system: Echinochloa crus-galli; experiment: Inhibition of root growth of Echinochloa crus-galli at 100 mg/L; format: functional; summary of the method: as §1
[5] = system: Sorghum bicolor; experiment: Inhibition of stem growth of Sorghum bicolor at 100 mg/L; format: functional; summary of the method: as §1
[6] = system: Sorghum bicolor; experiment: Inhibition of root growth of Sorghum bicolor at 100 mg/L; format: functional; summary of the method: as §1
[7] = system: Brassica rapa subsp. oleifera; experiment: Inhibition of stem growth of Brassica campestris at 100 mg/L; format: functional; summary of the method: as §1
[8] = system: Brassica rapa subsp. oleifera; experiment: Inhibition of root growth of Brassica campestris at 100 mg/L; format: functional; summary of the method: as §1
[9] = system: Radish; experiment: Inhibition of stem growth of Raphanus sativus at 100 mg/L; format: functional; summary of the method: as §1
[10] = system: Radish; experiment: Inhibition of root growth of Raphanus sativus at 100 mg/L; format: functional; summary of the method: as §1
[11] = system: Cucumis sativus; experiment: Inhibition of stem growth of Cucumis sativus at 100 mg/L; format: functional; summary of the method: as §1
[12] = system: Cucumis sativus; experiment: Inhibition of root growth of Cucumis sativus at 100 mg/L; format: functional; summary of the method: as §1
[13] = system: Aphis; experiment: Insecticidal activity against Aphis medicagini at 250 mg/L; format: functional
Summary of the method: (§2)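 Groups of 10 of each species were placed in glass Petri dishes and sprayed with test solution using a Potter sprayer. After air-drying, they were held under normal rearing conditions. Mortality at 72 h was taken from the number and size of live larvae relative to untreated controls.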

[14] = system: Triticum aestivum; experiment: Herbicidal activity against Triticum aestivum at 450 g ai/ha in greenhouse in vivo test; format: functional, organism-based
[15] = system: Echinochloa crus-galli; experiment: Herbicidal activity against Echinochloa crus-galli at 450 g ai/ha in greenhouse in vivo test; format: functional, organism-based
[16] = system: Sorghum bicolor; experiment: Herbicidal activity against Sorghum bicolor at 450 g ai/ha in greenhouse in vivo test; format: functional, organism-based
[17] = system: Brassica rapa subsp. oleifera; experiment: Herbicidal activity against Brassica campestris at 450 g ai/ha in greenhouse in vivo test; format: functional, organism-based
[18] = system: Radish; experiment: Herbicidal activity against Raphanus sativus at 450 g ai/ha in greenhouse in vivo test; format: functional, organism-based
[19] = system: Cucumis sativus; experiment: Herbicidal activity against Cucumis sativus at 450 g ai/ha in greenhouse in vivo test; format: functional, organism-based
[20] = system: Tetranychus cinnabarinus; experiment: Insecticidal activity against Tetranychus cinnabarinus at 250 mg/L; format: functional; summary of the method: as §2

| SMILES | inhibition at 100 µg/mL [1] [%] | inhibition at 100 µg/mL [2] [%] | inhibition at 100 µg/mL [3] [%] | inhibition at 100 µg/mL [4] [%] | inhibition at 100 µg/mL [5] [%] | inhibition at 100 µg/mL [6] [%] | inhibition at 100 µg/mL [7] [%] | inhibition at 100 µg/mL [8] [%] | inhibition at 100 µg/mL [9] [%] | inhibition at 100 µg/mL [10] [%] | inhibition at 100 µg/mL [11] [%] | inhibition at 100 µg/mL [12] [%] | Activity [13] [%] | Activity [14] | Activity [15] | Activity [16] | Activity [17] | Activity [18] | Activity [19] | Activity [20] [%] |
| --- | --- | --- | --- | --- | --- | --- | --- | --- | --- | --- | --- | --- | --- | --- | --- | --- | --- | --- | --- | --- |
| COc1cccc(Cn2nnn(-c3ccc(Cl)cc3)c2=O)c1 | 0 | 0 | 0 | 0 | 0 | 0 | 0 | 0 | 0 | 0 | 0 | 0 | 3.3 | inactive | inactive | inactive | inactive | inactive | inactive | 0 |
| Cc1ccccc1CSc1nnc(Cn2nnn(-c3ccc(Cl)cc3)c2=O)s1 | 60 | 60 | 70 | 60 | 30 | 0 | 30 | 50 | 40 | 40 | 0 | 0 | 0 | inactive | inactive | inactive | inactive | inactive | inactive | 0 |
| CCCCSc1nnc(Cn2nnn(-c3ccc(Cl)cc3)c2=O)s1 | 40 | 40 | 30 | 70 | 40 | 50 | 40 | 50 | 0 | 30 | 0 | 0 | 0 | inactive | inactive | inactive | inactive | inactive | inactive | 5.7 |
| Cc1ccc(Cn2nnn(-c3ccc(Cl)cc3)c2=O)cc1 | 0 | 0 | 0 | 0 | 0 | 0 | 0 | 0 | 0 | 0 | 0 | 0 | 3.3 | inactive | inactive | inactive | inactive | inactive | inactive | 0 |
| CCOC(=O)CSc1nnc(Cn2nnn(-c3ccc(Cl)cc3)c2=O)s1 | 60 | 50 | 0 | 0 | 50 | 30 | 50 | 70 | 60 | 70 | 30 | 50 | 0 | inactive | inactive | inactive | inactive | inactive | inactive | 80 |
| CC(C)(C)c1ccc(CSc2cnn(C(C)(C)C)c(=O)c2Cl)cc1 [PYRIDABEN] |  |  |  |  |  |  |  |  |  |  |  |  |  |  |  |  |  |  |  | 100 |
| C=CCn1nnn(-c2ccc(Cl)cc2)c1=O | 80 | 80 | 50 | 0 | 60 | 60 | 50 | 50 | 80 | 80 | 30 | 40 | 3.3 | inactive | inactive | inactive | inactive | inactive | inactive | 4.3 |
| O=c1n(Cc2ccccc2F)nnn1-c1ccc(Cl)cc1 | 0 | 0 | 0 | 0 | 0 | 0 | 0 | 0 | 0 | 0 | 0 | 0 | 5 | inactive | inactive | inactive | inactive | inactive | inactive | 10 |
| CCCCCCSc1nnc(Cn2nnn(-c3ccc(Cl)cc3)c2=O)s1 | 30 | 0 | 0 | 0 | 40 | 60 | 40 | 70 | 30 | 40 | 0 | 0 | 0 | inactive | inactive | inactive | inactive | inactive | inactive | 4.3 |
| O=c1n(Cc2cccc(Cl)c2)nnn1-c1ccc(Cl)cc1 | 0 | 0 | 0 | 0 | 0 | 0 | 0 | 0 | 0 | 0 | 0 | 0 | 0 | inactive | inactive | inactive | inactive | inactive | inactive | 0 |
| CCOC(=O)C(C)Sc1nnc(Cn2nnn(-c3ccc(Cl)cc3)c2=O)s1 (stereo not given) | 50 | 70 | 40 | 50 | 70 | 80 | 80 | 85 | 50 | 80 | 60 | 60 | 0 | inactive | inactive | inactive | inactive | inactive | inactive | 0 |
| O=c1c(Cn2nnn(-c3ccccc3Cl)c2=O)coc2ccccc12 | 30 | 0 | 0 | 0 | 30 | 50 | 30 | 50 | 30 | 50 | 0 | 0 | 13.3 | inactive | inactive | inactive | inactive | inactive | inactive | 2.9 |
| C=CCn1nnn(-c2ccccc2Cl)c1=O | 50 | 50 | 0 | 0 | 0 | 0 | 60 | 0 | 0 | 0 | 60 | 0 | 1.7 | inactive | inactive | inactive | inactive |  | inactive | 98.6 |
